High-throughput results deposited in PubChem by several laboratories.
Shown are actives, neighbours in structure and some others; about 7.6% of the full set was active somewhere.
M1 agonist – M1 muscarinic receptor agonists, primary screen, CHO-M1 cells, Fluo-4 calcium, agonist mode; Fluo-4 calcium fluorescence; stronger effect = higher value; B-score at 10 µM; 64,000 tested, 3% active; AID 626, 2007;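 active = fluorescence rise, raw or as B-score row- and column-corrected plate score, outside the 99.7% band of its plate's samples, either direction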
Jurkat tox 60K – cytotoxicity toward Jurkat T cells, primary screen, cytotoxicity control, cell-based, Jurkat E6.1, 60K MLSMR library; Jurkat E6.1 viability, ATP luminescence, 48 h; inhibition, % at 4 µM; 56,000 tested, 1.2% active; AID 463, 2006;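 active = inhibition above the mean inhibition of all tested compounds plus 3 SD, cut at about 28% in these data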
HEK293 NFkB inh – inhibitors of PMA/ionomycin-induced NF-kB reporter, primary screen, antigen receptor NF-kB inhibitor project, cell-based, HEK-293 luciferase reporter, luminescence. HEK-293 NF-kB luciferase reporter. inhibition, % at 3 µM. 62,000 tested, 0.21% active. AID 465, 2006;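 active = inhibition above the mean of all tested compounds plus 3 SD, cut at about 40% in these data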;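 also: 0% = stimulated DMSO wells and 100% = 10 µM reference inhibitor 5653914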
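System: NF-kB luciferase reporter HEK-293 cells | Replication: Single test | Control set: DMSO vs reference inhibitor | Evaluation: % inhibition | Schedule: 1 h pretreatment, 16 h stimulation, 37 °C | Probe or stimulus: PMA with ionomycin | Compound dosing: One dose, 3 µM | Detection: Luciferase luminescence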
M1 antag – antagonists of rat M1 muscarinic receptor. Muscarinic acetylcholine receptor M1 (Rattus norvegicus), P08482. 64,000 tested, 3.4% active. B-score at 10 µM. AID 628, 2007. CHO-M1 cells, Fluo-4 calcium, ACh EC80 antagonist mode; stronger effect = lower value;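 active = calcium fluorescence response, raw or row-and-column corrected B-score, differing from the plate sample mean either way at a set confidence level, mostly lower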
DAT uptake mod – changed hDAT dopamine uptake under cocaine IC80, either direction, primary screen, cocaine antagonist project, cell-based, LLC-PK1 hDAT, [14C]-dopamine uptake, MLSMR. Sodium-dependent dopamine transporter (Homo sapiens), Q01959. LLC-PK1 hDAT cells, [14C]-dopamine uptake with cocaine IC80; actives deviate in either direction. B-score at 10 µM. 110,000 tested, 1.3% active;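 active = Z score or B-score, a plate-position-corrected score, falls beyond the plate's 99.7% confidence bounds, in either direction; inactive = both scores lie inside the 99.7% bounds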;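 also: scored against the spread of the other compound wells on the same plate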
Target sequence (Q01959 whole entry, looked up): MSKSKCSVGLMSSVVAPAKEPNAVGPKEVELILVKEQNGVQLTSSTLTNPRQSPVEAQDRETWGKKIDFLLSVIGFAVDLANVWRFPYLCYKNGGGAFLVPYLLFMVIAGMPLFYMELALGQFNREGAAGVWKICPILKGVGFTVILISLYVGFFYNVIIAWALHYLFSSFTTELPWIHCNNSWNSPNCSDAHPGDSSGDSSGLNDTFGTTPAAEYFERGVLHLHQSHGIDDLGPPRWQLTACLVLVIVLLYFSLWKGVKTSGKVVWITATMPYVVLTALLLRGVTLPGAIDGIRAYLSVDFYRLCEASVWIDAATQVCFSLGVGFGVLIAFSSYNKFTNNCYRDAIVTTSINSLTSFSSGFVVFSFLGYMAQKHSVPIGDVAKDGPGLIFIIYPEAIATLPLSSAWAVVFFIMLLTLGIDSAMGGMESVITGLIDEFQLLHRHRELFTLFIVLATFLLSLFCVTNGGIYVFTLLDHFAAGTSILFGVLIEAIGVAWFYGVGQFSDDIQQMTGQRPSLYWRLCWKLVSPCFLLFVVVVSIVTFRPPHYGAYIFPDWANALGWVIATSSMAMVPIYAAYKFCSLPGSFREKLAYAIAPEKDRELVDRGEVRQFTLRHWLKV
D1 allo mod – D1 CRE-luciferase signal change, two-sided – cell-based, HEK293 D1, dopamine EC30, D1 allosteric modulator project, primary screen | D(1A) dopamine receptor (Homo sapiens), P21728 | dopamine EC30 potentiation; actives deviate in either direction | B-score at 10 µM | 58,000 tested, 5.9% active | AID 641, 2007;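 active = luminescence count or its row- and column-corrected plate score outside the 99.7% band of the plate's sample wells, on either side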
D1 PAM confirm – D1 receptor positive allosteric modulators, retest, confirmation, cell-based, HEK293 D1, CRE-luciferase, duplicate. 2,200 tested, 88% active. luminescence at 10 µM. AID 642, 2007. dopamine EC30 potentiation; stronger effect = higher value. shares compounds with D1 allo mod;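 active = luminescence in either of two replicates above the same-plate mean plus 3 SD of the low-dose dopamine control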
D1 no dopamine – D1 receptor agonism without dopamine, confirmation, mechanism study for D1 allosteric modulator project, cell-based, HEK293 D1, CRE-luciferase, secondary assay 1; 1,900 tested, 0.8% active; AID 646, 2007; luminescence at 10 µM; luminescence, no dopamine; stronger effect = higher value; shares compounds with D1 allo mod; in the data active = luminescence above about 3900
Isoprot counter – counter-screen for D1 modulators: isoproterenol response in HEK293 cells | shares compounds with D1 allo mod | HEK293 D1 CRE-luciferase, isoproterenol EC30 counter-screen | calls only at 10 µM | 2,200 tested, 63% active;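 active = luminescence in either replicate above plate mean of wells with a partly effective reference agonist dose plus 3 SD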;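 also: isoproterenol raises cAMP through native beta-adrenoceptor Gs so signal bypasses D1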
Starred values were filed as active, the others as inactive; i = inactive; nt = no result given; + = active, no number.

SMILES	M1 agonist	Jurkat tox 60K	HEK293 NFkB inh	M1 antag	DAT uptake mod	D1 allo mod	D1 PAM confirm	D1 no dopamine	Isoprot counter
CCn1c(-c2ccsc2)nc2c1c(=O)[nH]c(=O)n2Cc1ccccc1	-0.035	2	27	0.62	2.3	6.3*	16576*	1684	+
C/C(N)=C(/C#N)C(=O)CSc1nnc(Nc2cccc(C)c2)s1	-0.049	3	-27	-0.00099	0.029	2.7	nt	nt	nt
O=C(NCCCN1CCCCC1)c1ccc2c(=O)n(CCc3ccccc3)c(=O)[nH]c2c1	-0.89	nt	14	-0.018	nt	-3.7	nt	nt	nt
CCS(=O)(=O)Nc1ccc(C(=O)CC2(O)C(=O)Nc3ccccc32)cc1 (stereo not drawn)	-0.041	-2	3	-1.9	-0.52	-0.43	nt	nt	nt
CCOC(=O)c1sc(N(Cc2ccccc2)C(=O)CSc2nnc(C3CC3)n2N)nc1C	0.043	nt	21	-0.12	0.22	6.2*	18736*	1688	+
Nc1cccc(Nc2nc(OC(C(F)(F)F)C(F)(F)F)nc(OC(C(F)(F)F)C(F)(F)F)n2)c1	nt	nt	nt	nt	0.2	nt	nt	nt	nt
CCOc1c(OC)cccc1C1CC(=O)Nc2cc(OC)c(OC)cc21 (stereo not drawn)	-1.2	-3	16	-0.41	0.18	1.6	nt	nt	nt
CCN(CC)C(=O)CN(c1cc2c(cc1OC)oc1ccccc12)S(=O)(=O)c1ccccc1	nt	nt	nt	nt	0.21	nt	nt	nt	nt
COC(=O)c1sccc1NC(=O)C12CC3CC(CC(C3)C1)C2	nt	nt	nt	nt	-0.6	nt	nt	nt	nt
CCSc1nc2c(c(=O)n1CC)SC(C)C2 (stereo not drawn)	0.1	-9	7	0.6	0.084	5.5*	12712*	1732	i
O=C(c1ccccc1)N(Cc1ccccc1)c1ccccn1	1.1	-4	8	-0.04	-0.6	5.8*	9876*	nt	i
OC1CCN(c2c3c(nc4cc(-c5cccc(F)c5)nn24)CCCC3)CC1	7.1	nt	17	0.014	1.3	7.4*	17644*	1772	+
COc1ccccc1CNC(=O)Cn1nnc(-c2ccncc2)n1	nt	0	3	nt	0.4	0.31	nt	nt	nt
Cc1cc(C)c2c(=O)[nH]c(SCC(=O)Nc3ccc(N(C)C)cc3)nc2n1	nt	nt	nt	nt	0.057	nt	nt	nt	nt
Cc1ccccc1Cn1c(=O)n(CCCC(=O)NCc2ccco2)c(=O)c2ccccc21	1.6	3	13	-1.6	0.22	5.5*	11052*	1848	+
Cc1nn(-c2cc(N3CCOCC3)ccc2N)c(=O)c2ccccc12	1.3	-7	12	-0.43	0.14	0.0055	nt	nt	nt
CCS(=O)(=O)CCSc1nc2c(cc1C#N)CCCC2	0.19	4	8	0.89	1.4	5.5*	19348*	1760	+
CCOC(=O)c1[nH]c2ccccc2c1NC(=O)CC	0.68	6	17	-0.1	nt	-0.051	nt	nt	nt
CCCc1cc(=O)oc2cc(OCC(=O)Nc3ccc4c(c3)OCCO4)ccc12	nt	nt	nt	nt	-0.0042	nt	nt	nt	nt
COCCNC(=O)C1CC(=O)N(CCc2ccccc2)C1 (stereo not drawn)	-0.044	3	10	0.088	-1.7	2	nt	nt	nt
O=C1C(=O)c2ccc(-c3ccccc3)cc2-c2ccccc21	nt	nt	nt	nt	0.022	nt	nt	nt	nt
CCc1nc(N)nc2c1C(=O)CC(C)(C)C2	0.32	0	2	-0.67	-1.5	8.3*	20244*	1712	+
O=C(CCNS(=O)(=O)c1ccc(Br)s1)N1CCN(c2ccccc2)CC1	-0.73	-2	13	0.12	-0.48	0.94	nt	nt	nt
COc1ccc(-c2cc(-c3ccccc3O)[nH]n2)cc1OC	1.1	-2	-2	-0.92	-0.12	3.4*	8764*	1644	+
CCNc1nc(SC(C)C(=O)OC)nc(N2CCOCC2)n1 (stereo not drawn)	-0.89	nt	1	0.0041	-0.09	7*	16348*	1712	+
SMILES	M1 agonist	Jurkat tox 60K	HEK293 NFkB inh	M1 antag	DAT uptake mod	D1 allo mod	D1 PAM confirm	D1 no dopamine	Isoprot counter
Cc1ccccc1OCC(O)Cn1c(NCc2ccccc2)nc2c1c(=O)[nH]c(=O)n2C (stereo not drawn)	nt	nt	nt	nt	0.95	nt	nt	nt	nt
CC1CN(c2ncnc3c2oc2ccccc23)CC(C)O1 (stereo not drawn)	-1.3	3	20	-0.16	-0.18	5.6*	12424*	1820	+
CCOC(=O)c1sc2nc(C)c3c(c2c1N)CC(C)(C)OC3	nt	nt	nt	nt	-0.37	nt	nt	nt	nt
Cc1ccc(C2CC(c3ccccc3C)n3nc(N)nc3N2)cc1 (stereo not drawn)	-1.1	3	16	0.51	-0.74	5.3*	6604	1668	i
CCc1nc(N2CCOCC2)c(C#N)c2c1COC(C)(C)C2	0.0083	2	20	0.58	0.67	5.6*	15288*	nt	+
CCOC(=O)c1oc2ccccc2c1CN1CCN(C(=O)c2ccccc2)CC1	0.5	4	17	0.58	2.8*	6.9*	17092*	1488	+
COc1ccc(Oc2cc(C)c3ccccc3n2)cc1	nt	nt	nt	nt	1.1	nt	nt	nt	nt
COC(=O)CN(c1ccc(OC)cc1)S(=O)(=O)c1ccc(OC)c(OC)c1	-0.11	-3	9	0.49	0.36	3*	10376*	1508	+
C=CCn1c(=S)[nH]c2nc3c(cc2c1=O)CCCC3	0.5	nt	nt	-0.57	15*	6*	13488*	1592	i
CCCc1cc(Nc2cccc(OC)c2)n2ncnc2n1	0.78	-2	15	1.1	-0.48	5.2*	10608*	nt	+
CC(C)(C)C1CCc2onc(C(=O)Nc3cccnc3)c2C1 (stereo not drawn)	0.44	7	24	0.54	0.84	10*	19704*	1720	+
CCCS(=O)(=O)c1c(S(=O)(=O)CCC)c2c3ccccc3ccn2c1C(=O)OC	nt	nt	nt	nt	2.2	nt	nt	nt	nt
COCCn1c(-c2ccco2)nc2nc3ccccc3nc21	-0.74	7	15	0.037	nt	9.2*	16228*	1728	+
Cc1onc(-c2ccccc2)c1C(=O)N1CCCN(C(=O)c2c(-c3ccccc3)noc2C)CC1	0.16	-2	11	1.2	-0.23	0.18	nt	nt	nt
